Screening results (PubChem)
Most compounds without a hit are left out; they make up all but 2.2% or so of the library.
GPR7 antag = GPR7 receptor antagonists, primary screen, cell-based, fluorescence, single concentration; Neuropeptides B/W receptor type 1 (Homo sapiens), P48145; GPR7-expressing cells, fluorescence antagonist assay; inhibition, % at 4.4 µM; 290,000 tested, 1.1% active; AID 1861, 2009; in the data active = inhibition above about 16%, passing the limit was not always enough;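 also: cells stimulated with the agonist NPW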
DAGLB inh = DAGLB lipase inhibitors, primary screen, biochemical, fluorescence, HTS | Diacylglycerol lipase-beta (Homo sapiens), Q8NCG7 | HEK293T DAGLB membrane lysate, EnzChek fluorogenic substrate | inhibition, % at 5.17 µM | 340,000 tested, 0.059% active; in the data active = inhibition above about 34%
FID counter = compounds displacing fluorescent DNA intercalator, primary screen, artefact control for HCV NS3 helicase inhibitor project, biochemical, FID fluorescence. DNA fluorescent intercalator displacement. inhibition, % at 7.9 µM. 290,000 tested, 0.17% active; in the data active = inhibition above about 37%;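 also: higher means more ethidium bromide displaced from hairpin DNA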
NS3 helicase inh = inhibitors of HCV NS3 helicase, primary screen, biochemical, Cy5 molecular beacon fluorescence. 290,000 tested, 0.56% active. Hepatitis C virus NS3 helicase. AID 1800, 2009. NS3 helicase DNA unwinding. inhibition, % at 10.9 µM;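 active = inhibition above the mean of all tested compounds plus 3 SD, set per campaign, cut at about 35% in these data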
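Test system: hepatitis C virus NS3 helicase domain fragment enzyme. Also added: annealed dual-labelled DNA beacon duplex, ATP-started. Timing: 60 min unwinding reaction at 25 °C after ATP addition. Technique: Cy5 fluorescence. Measure: % inhibition of unwinding.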
GRK2 aptamer HTS = compounds blocking aptamer binding on GRK2 – biochemical, human GRK2, bead flow cytometry, HTS, primary screen; 330,000 tested, 0.59% active; FAM-aptamer displacement from GRK2; inhibition of aptamer binding, % at 10 µM;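 active = inhibition of aptamer binding above 40%, roughly 3 SD of noise, on plates passing a quality check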;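 also: median bead fluorescence of bound FAM aptamer so fluorescent compounds give negative values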
Target sequence (P25098 whole entry, looked up): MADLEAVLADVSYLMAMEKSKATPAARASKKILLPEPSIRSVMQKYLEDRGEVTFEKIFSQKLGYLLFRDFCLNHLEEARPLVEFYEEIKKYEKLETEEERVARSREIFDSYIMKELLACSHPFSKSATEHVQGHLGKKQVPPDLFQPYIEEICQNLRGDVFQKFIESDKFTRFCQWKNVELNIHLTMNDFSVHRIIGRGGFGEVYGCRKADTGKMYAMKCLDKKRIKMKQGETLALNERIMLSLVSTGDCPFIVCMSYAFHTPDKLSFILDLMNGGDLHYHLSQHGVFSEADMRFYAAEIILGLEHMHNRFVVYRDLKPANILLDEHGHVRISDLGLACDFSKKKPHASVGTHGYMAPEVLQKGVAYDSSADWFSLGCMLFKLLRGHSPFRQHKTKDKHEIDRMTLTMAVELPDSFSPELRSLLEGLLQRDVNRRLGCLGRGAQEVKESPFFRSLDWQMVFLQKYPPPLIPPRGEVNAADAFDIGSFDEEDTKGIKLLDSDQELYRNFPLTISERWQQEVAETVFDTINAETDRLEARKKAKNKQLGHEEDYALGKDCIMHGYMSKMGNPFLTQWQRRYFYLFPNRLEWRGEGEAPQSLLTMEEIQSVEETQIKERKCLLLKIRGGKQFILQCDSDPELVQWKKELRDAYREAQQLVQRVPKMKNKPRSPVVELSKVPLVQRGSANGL
HCV core dimer = inhibitors of HCV core protein dimerization, primary screen, biochemical, TR-FRET, high-throughput; TR-FRET GST/Flag-core106 dimerization, 1536-well; 300,000 tested, 0.33% active; inhibition, % at 5 µM;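 active = inhibition above the mean of all tested compounds plus 3 SD, set per screening campaign, cut at about 45% in these data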
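Test system: GST/Flag-tagged HCV core106 proteins; Medium: KF-containing HEPES buffer, pH 7.45, DTT, CHAPS, BSA; Times: compound-protein-antibody incubation 4 h at 22.5 °C; Detection: TR-FRET 671 and 617 nm emission; Benchmarks: wells lacking GST-core106 and wells with excess unlabelled core106.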
GPR7 antag cf = GPR7 receptor antagonists, confirmation, cell-based, fluorescence, single concentration | shares compounds with GPR7 antag | GPR7-expressing cells, calcium fluorescence antagonist mode | inhibition, % at 4.4 µM | 2,400 tested, 52% active; in the data active = inhibition above about 24%;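 also: stimulated with the GPR7 agonist NPW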
MCHR1 antagonist = MCHR1 antagonists in cells, counter-screen for GPR7 antagonist project, cell-based, fluorescence, human; shares compounds with GPR7 antag; MCHR1-expressing cells, fluorescence antagonist assay; inhibition, % at 4.4 µM; 2,400 tested, 62% active; AID 2148, 2009; in the data active = inhibition above about 22%
A number is an active result; 0 = inactive; - = no result shown.

SMILES | GPR7 antag | DAGLB inh | FID counter | NS3 helicase inh | GRK2 aptamer HTS | HCV core dimer | GPR7 antag cf | MCHR1 antagonist
COc1ccc(Nc2cc(C(=O)NCc3cccnc3)c3ccccc3n2)c(OC)c1 | 30 | - | 0 | 0 | 0 | 0 | 0 | 0
COc1cc(OC)cc(C(=O)N2CCCC(Nc3ccc(F)cc3)C2)c1 (centres undefined) | 28 | 0 | 0 | 0 | 0 | 0 | 0 | 0
O=C(O)c1cccc(-c2ccc3c(c2)OCO3)c1 | 0 | 0 | 0 | 0 | 0 | 0 | - | -
CCCOc1ccc(C(=O)OCCN2CCCCC2)c(O)c1 | - | 0 | - | - | 0 | 0 | - | -
CC(NNC(=S)N1CCN(c2ccccn2)CC1)c1nccc2ccccc12 (centres undefined) | - | 0 | - | - | - | - | - | -
Cc1ccc(S(=O)(=O)N(C)c2ccc(OCC(=O)Nc3cccc(-n4cnnn4)c3C)cc2)cc1 | 22 | 0 | 0 | 0 | 0 | 0 | 0 | 33
CC(OC(=O)CCCNC(=O)c1ccc(Cl)cc1)C(=O)N(C)Cc1ccccc1 (centres undefined) | 35 | 0 | 0 | 0 | 0 | 0 | 0 | 0
CCOC(=O)c1c(NS(C)(=O)=O)sc2c1CCC(C)C2 (centres undefined) | 0 | 0 | 0 | 0 | 0 | 0 | - | -
COc1ccccc1C1(O)CCN(CC(=O)Nc2c(C)nn(C)c2C)CC1 | 27 | 0 | 0 | 0 | 0 | 0 | 0 | 0
CN(C(=O)c1cc([N+](=O)[O-])ccc1N1CCCC1)C1CCCCC1 | 34 | 0 | 0 | 0 | 0 | 0 | 29 | 24
COC(=O)CN1C(c2ccccc2)=Nc2ccc(Cl)cc2C1c1ccccc1 (centres undefined) | 28 | 0 | 0 | 0 | 0 | 0 | 0 | 23
O=C1NC(c2ccccc2)=N/C1=C/c1ccco1 | 0 | 0 | 0 | 0 | 0 | 0 | - | -
CNC(=O)/C(C#N)=C/c1c(N(Cc2ccccc2)Cc2ccccc2)nc2c(C)cccn2c1=O | 39 | 0 | 0 | 0 | 0 | 0 | 0 | 49
CCCCn1c(N)c(N(Cc2ccccc2OC)C(=O)COc2ccccc2C#N)c(=O)[nH]c1=O | 27 | 0 | 0 | 0 | 0 | 0 | 0 | 0
NCC12CC3CC(C1)CC(c1ccc(Br)cc1)(C3)C2 | 48 | 0 | 0 | 0 | 0 | 0 | 29 | 33
O=C(CSc1nnc(Cc2ccccc2)n1Cc1ccco1)NC1CCCC1 | 33.1 | 0 | 0 | 0 | 0 | 0 | 26.2 | 0
CC(C)(C)NC(=O)CSc1nc(O)cc(=O)n1-c1ccccc1F | 0 | 0 | 0 | 0 | 0 | 0 | - | -
O=C(C1CCCCC1)N1CCN=C1SCc1cccc([N+](=O)[O-])c1 | 48 | 0 | 0 | 0 | 0 | 0 | 0 | 0
CC(C(=O)N1CCc2ccccc21)N1CCN(S(=O)(=O)c2ccc3c(c2)OCCCO3)CC1 (centres undefined) | - | 0 | - | - | - | - | - | -
CCOc1ccc(S(=O)(=O)NC(C)C(=O)NCc2ccc3c(c2)OCO3)cc1 (centres undefined) | 0 | 0 | 0 | 0 | 0 | 0 | - | -
CCc1ccccc1NC(=O)COc1ccc(C(=S)N2CCCC2)cc1 | 23 | 0 | 0 | 0 | 0 | 0 | 0 | 0
Cc1cccc(N2C(S)=C(C#N)C(=O)NC2c2ccco2)c1 (centres undefined) | 0 | 0 | 0 | 0 | 0 | 0 | - | -
CC(C)CNC(=O)c1cc2nc3c(c(C(F)(F)F)n2n1)CCc1ccccc1-3 | 22 | 0 | 0 | 0 | 0 | 0 | 0 | 0
CC1CCCN(CCCNC(=O)c2nn(C)c3c2CS(=O)(=O)c2ccccc2-3)C1 (centres undefined) | 0 | 0 | 0 | 0 | 0 | 0 | - | -
CCc1ccc(Cn2nnc(C(=O)Nc3ccc(OC)cc3OC)c2N)cc1 | 25 | 0 | 0 | 0 | 0 | 0 | 42 | 0
SMILES | GPR7 antag | DAGLB inh | FID counter | NS3 helicase inh | GRK2 aptamer HTS | HCV core dimer | GPR7 antag cf | MCHR1 antagonist
N=c1c(C(=O)NCCc2ccccc2)cc2c(=O)n3ccccc3nc2n1CCCN1CCOCC1 | 37 | 0 | 0 | 0 | 0 | 0 | 35 | 0
Cc1nnc(SCc2cccc([N+](=O)[O-])c2)[nH]c1=O | 0 | 0 | 0 | 0 | 0 | 0 | - | -
CCOC(=O)c1ccc(N2C(=O)c3n[nH]c(C)c3C2c2cccnc2)cc1 (centres undefined) | 0 | 0 | 0 | 0 | 0 | 0 | - | -
Cc1ccc(Nc2nc(N)nc(CSc3nc(C)cc(C)n3)n2)cc1 | 26 | 0 | 0 | 0 | 0 | 0 | 0 | 0
Cn1c(C(=O)Nc2ccc3c(c2)OCCO3)cc2sccc21 | 0 | 0 | 0 | 0 | - | 0 | - | -
COc1ccc2c3c(cccc13)C(=O)N(O)C2=O | 0 | 0 | 0 | 0 | 0 | 0 | - | -
O=C(CCN1CCN(c2ccccc2)CC1)N/N=C/c1ccccc1O | 0 | 0 | 0 | 0 | 0 | 0 | - | -
Cn1c(SCC(=O)Nc2ccccc2)nc2ccccc2c1=O | 0 | 0 | 0 | 0 | 0 | - | - | -
CCCCCCn1c2c(c(=N)c3c1CCC3)CCC2 | 37 | 0 | 0 | 0 | 0 | 0 | 42 | 46
Cc1ccc(NC(=S)N(CCCN2CCCC2)Cc2cccn2Cc2ccc(Cl)cc2)cc1Cl | 0 | 0 | 0 | 0 | 0 | 0 | - | -
COc1ccc(N(C(=O)c2ccccc2)S(=O)(=O)c2cccs2)cc1 | 0 | 0 | 0 | 0 | 0 | 0 | - | -
CC1(CCc2ccc3c(c2)OCO3)NCCc2c1[nH]c1ccccc21 (centres undefined) | 60 | 0 | 0 | 0 | 0 | 0 | 39 | 45
CC(=O)Oc1ccc(C(c2ccc(OC(C)=O)cc2)c2ccccn2)cc1 | 66 | 0 | 0 | 0 | 0 | 0 | 76 | 47
Cc1cc(C)c(S(=O)(=O)NCC2CCC(C(=O)NCCCN3CCOCC3)CC2)c(C)c1 (centres undefined) | 22 | 0 | 0 | 0 | - | - | 0 | 0
CC(C)(CCc1ccccn1)C(=O)CCCc1ccccn1 | - | 0 | - | - | - | - | - | -
COc1ccc(CC(=O)N/N=C(\C)c2cccs2)cc1 | 31 | 0 | 0 | 0 | 0 | 0 | 0 | 0
Cc1ccc(S(=O)(=O)NCC2CCC(C(=O)NCCCN3CCOCC3)CC2)cc1 (centres undefined) | 0 | 0 | 0 | 0 | 0 | 0 | - | -
CCC(=O)N(C(=O)CC)N1CCN(c2ccncc2S(=O)(=O)N2CCCCC2)CC1 | 34 | 0 | 0 | 0 | 0 | 0 | 45 | 30
